Only some compounds are listed: those with a hit (about 2.3% of all), similar ones and a draw of the others.
TRPC4 PAM: allosterically enhances the mouse TRPC4 cation channel. AID 2227. B-score at 10 µM. HEK293 TRPC4beta/mu-opioid, DAMGO EC20, Fluo-4 Ca2+ flux; stronger effect = higher value. Q9QUQ5. 310,000 compounds, 0.42% hits;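 active means B-score of calcium response area above 5 SD of library B-scores, with initial fluorescence ratio within 5 SD of library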
TRPC6 inh: mouse TRPC6 channel inhibition. Q61143. HEK293-TRPC6, membrane potential dye, ACh-evoked depolarization; stronger effect = lower value. B-score at 10 µM. 310,000 compounds, 1.1% hits. AID 2553;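 active means B-score under library mean minus 3 SD, initial fluorescence not abnormally high, positive integrated signal ratio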;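 further: B-score derived from integrated fluorescence ratio over the kinetic read; more negative B-score means stronger inhibition of depolarization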
TRPC4 act: activators of mouse TRPC4 channel; Q9QUQ5; HEK293 TRPC4beta/mu-opioid, Fluo4 calcium fluorescence; stronger effect = higher value; B-score at 10 µM; 310,000 compounds, 0.49% hits; AID 2237;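 active means B-score above 5 SD of library B-scores, and initial fluorescence ratio not above library mean plus 5 SD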;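 further: positive B-score marks a calcium rise read as TRPC4 activation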
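Material: HEK293 stable line with TRPC4beta plus mu-opioid receptor; technique: Fluo4 calcium-sensitive dye fluorescence, kinetic, 1 Hz baseline; timing: Fluo4 dye loading 45 min at room temperature, 110 s recording; controls: assay buffer as low control, maximal DAMGO as high control; read-out: integrated baseline-normalised fluorescence ratio, converted to per-well B score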
TRPC6 activator: activates the mouse TRPC6 cation channel | Q61143 | HEK293-TRPC6 membrane potential dye fluorescence; stronger effect = higher value | B-score at 10 µM | 310,000 compounds, 0.13% hits;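 active means B-score of the integrated fluorescence ratio above library mean plus 3 SD, and starting fluorescence ratio within library mean plus 5 SD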;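 further: higher score means more depolarization so channel activation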
TRPC4 inh: blocks the mouse TRPC4 cation channel; B-score at 10 µM; HEK293 TRPC4beta/mu-opioid, DAMGO-evoked Fluo4 calcium flux; stronger effect = lower value; Q9QUQ5; 300,000 compounds, 0.39% hits;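 active means B-score over 3 SD under the library average, no early fluorescence shift, positive overall ratio signal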
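Material: HEK293 cells with stable TRPC4beta plus mu-opioid receptor expression; probe or stimulus: DAMGO in two steps, submaximal then maximal; technique: Fluo4 calcium fluorescence by kinetic imaging, 5 s 1 Hz baseline; measure: integrated fluorescence ratio relative to baseline, converted to per-well B score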
HEK293 MPD ctr: parental HEK293 nonspecific activity of TRPC6 modulators; membrane potential signal change, % at 10 µM; shares compounds with TRPC6 inh; 2,400 compounds, 51% hits; membrane potential dye fluorescence; AID 488924;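 active means membrane potential signal moves up or down beyond 5 SD from buffer-only wells, on both duplicate plates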
HEK293 MPD ctr 2: second check of TRPC6 modulator effects in parental HEK293 cells; 2,400 compounds, 14% hits; shares compounds with TRPC6 inh; AID 488926; membrane potential dye fluorescence; after compound, maximal acetylcholine stimulation; inhibition, % at 10 µM;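 active means membrane potential signal drops by more than 5 SD from the mean control signal, in both duplicate plates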
TRPC4/MOR mod: mouse TRPC4 off-target activity of TRPC6 modulators; shares compounds with TRPC6 inh; percent change from control (negative = decrease, positive = increase), % at 10 µM; 2,400 compounds, 69% hits; HEK293 TRPC4/mu-opioid, membrane potential fluorescence;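 active means membrane potential signal moved up or down beyond 5 SD of buffer control wells, in both duplicate plates, actives on both sides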
TRPC4 ctr inh 2: mouse TRPC4 off-target activity of TRPC6 modulators, second screen; HEK293 TRPC4/mu-opioid, membrane potential dye fluorescence; stimulated with maximal-effect DAMGO; inhibition, % at 10 µM; AID 488928; shares compounds with TRPC6 inh; 2,400 compounds, 55% hits;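 active means drop in membrane potential signal beyond 5 SD of the control wells in both duplicate plates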;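 further: TRPC4 counter screen for TRPC6 hits run under conditions tuned for TRPC6 not TRPC4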
TRPC6 inh conf: confirmation of mouse TRPC6 inhibitors. shares compounds with TRPC6 inh. HEK293-TRPC6, membrane potential dye, ACh-evoked depolarization. inhibition, % at 10 µM. 3,300 compounds, 43% hits. AID 488960;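 active means fluorescence ratio falls more than 5 SD below the full-stimulation control mean, in both duplicate runs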;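 further: integrated fluorescence ratio of peak minus minimum over baseline after agonist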
TRPC6 act confirm: mouse TRPC6 activator confirmation; shares compounds with TRPC6 inh; HEK293-TRPC6 membrane potential dye fluorescence, FDSS; activation, % at 10 µM; 2,800 compounds, 11% hits; AID 488961;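 active means ratio signal rise beyond 5 SD above unstimulated control wells' mean, seen in both duplicate runs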
A number is an active result; ! = a repeat was not active.

Results for CNC(=O)c1ccc(CNC(=O)OCc2ccccc2)cc1 ?
TRPC4 PAM: inactive; TRPC6 inh: inactive; TRPC4 act: inactive; TRPC6 activator: inactive; TRPC4 inh: inactive

What do the screens show for `[O-][N+]1=c2ccc(Nc3ccccc3)cc2=NC12CCCCC2`?
TRPC4 PAM: inactive; TRPC6 inh: -6.7; TRPC4 act: inactive; TRPC6 activator: inactive; TRPC4 inh: inactive; HEK293 MPD ctr: -206%; HEK293 MPD ctr 2: inactive; TRPC4/MOR mod: -29%; TRPC4 ctr inh 2: 41%; TRPC6 inh conf: inactive; TRPC6 act confirm: inactive

Results for COc1ccc(-c2nc3cccc(C)n3c2NCC2CCCO2)cc1O (configuration not stated) ?
TRPC4 PAM: inactive; TRPC6 inh: -6; TRPC4 act: inactive; TRPC6 activator: inactive; TRPC4 inh: inactive; HEK293 MPD ctr: -232%; HEK293 MPD ctr 2: inactive; TRPC4/MOR mod: -42%; TRPC4 ctr inh 2: 46%; TRPC6 inh conf: 45%; TRPC6 act confirm: inactive

How did COc1ccccc1N1CCN(C(=O)c2cc(C(C)(C)C)oc2C)CC1 do in these assays?
TRPC4 PAM: inactive; TRPC6 inh: inactive; TRPC4 act: inactive; TRPC6 activator: inactive; TRPC4 inh: inactive

Results for CC1CCC(C(C)C)C(OC(=O)Cn2c(-c3ccccc3)[n+](C)c3ccccc32)C1 (configuration not stated) ?
TRPC4 PAM: inactive; TRPC6 inh: -5.59!; TRPC4 act: inactive; TRPC6 activator: 11.8; TRPC4 inh: inactive; HEK293 MPD ctr: 506.5%; HEK293 MPD ctr 2: inactive; TRPC4/MOR mod: 110.5%; TRPC4 ctr inh 2: 60.5%; TRPC6 inh conf: 63.0%; TRPC6 act confirm: 176.0%

Results for NS(=O)(=O)c1ccc(NC(=S)NCc2ccc3c(c2)OCO3)cc1 ?
TRPC4 PAM: inactive; TRPC6 inh: -6.8; TRPC4 act: inactive; TRPC6 activator: inactive; TRPC4 inh: inactive; HEK293 MPD ctr: inactive; HEK293 MPD ctr 2: inactive; TRPC4/MOR mod: inactive; TRPC4 ctr inh 2: inactive; TRPC6 inh conf: inactive; TRPC6 act confirm: inactive

What do the screens show for `Cc1c(OC(C)C(=O)NCc2ccccn2)ccc2c3c(c(=O)oc12)CCCC3` (configuration not stated)?
TRPC4 PAM: inactive; TRPC6 inh: inactive; TRPC4 act: inactive; TRPC6 activator: inactive; TRPC4 inh: inactive

What do the screens show for `Cc1cc(NS(=O)(=O)c2ccc(NC(=O)CCCOc3ccccc3C)cc2)no1`?
TRPC4 PAM: inactive; TRPC6 inh: inactive; TRPC4 act: inactive; TRPC6 activator: inactive; TRPC4 inh: inactive

Results for CCN(CC)CCNc1ccc(CO)c2sc3ccccc3c(=O)c12 ?
TRPC4 PAM: inactive; TRPC6 inh: -5.2; TRPC4 act: inactive; TRPC6 activator: inactive; TRPC4 inh: inactive; HEK293 MPD ctr: -96%; HEK293 MPD ctr 2: inactive; TRPC4/MOR mod: -37%; TRPC4 ctr inh 2: 67%; TRPC6 inh conf: inactive; TRPC6 act confirm: inactive

Results for c1ccc(CN2CCN(C3=Nc4cccc5cccc3c45)CC2)cc1 ?
TRPC4 PAM: inactive; TRPC6 inh: -8.2; TRPC4 act: inactive; TRPC6 activator: inactive; TRPC4 inh: inactive; HEK293 MPD ctr: -191%; HEK293 MPD ctr 2: inactive; TRPC4/MOR mod: -50%; TRPC4 ctr inh 2: 72%; TRPC6 inh conf: 68%; TRPC6 act confirm: inactive

What do the screens show for `NC(=O)c1c(/N=C/c2cccnc2)sc2c1CCCC2`?
TRPC4 PAM: inactive; TRPC6 inh: inactive; TRPC4 act: inactive; TRPC6 activator: inactive; TRPC4 inh: inactive
